What was measured:
Histamine H2 receptor = Histamine H2 receptor (Cavia porcellus, UniProt P47747); experiment: Agonist activity at guinea pig histamine H2 receptor stably transfected in HEK293T cells co-expressing NlucN-mGs/gpH2R-NlucC by mini-G protein recruitment assay; assay type: functional, cell-based
D(2) dopamine receptor = D(2) dopamine receptor (Homo sapiens, UniProt P14416); assay type: functional, cell-based, HEK293T;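 note: agonist mode, β-arrestin2 recruitment to the human D2 long isoform stably expressed in HEK293T cells, read by split luciferase complementation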
Chain of D(2) dopamine receptor (P14416 whole entry, canonical isoform): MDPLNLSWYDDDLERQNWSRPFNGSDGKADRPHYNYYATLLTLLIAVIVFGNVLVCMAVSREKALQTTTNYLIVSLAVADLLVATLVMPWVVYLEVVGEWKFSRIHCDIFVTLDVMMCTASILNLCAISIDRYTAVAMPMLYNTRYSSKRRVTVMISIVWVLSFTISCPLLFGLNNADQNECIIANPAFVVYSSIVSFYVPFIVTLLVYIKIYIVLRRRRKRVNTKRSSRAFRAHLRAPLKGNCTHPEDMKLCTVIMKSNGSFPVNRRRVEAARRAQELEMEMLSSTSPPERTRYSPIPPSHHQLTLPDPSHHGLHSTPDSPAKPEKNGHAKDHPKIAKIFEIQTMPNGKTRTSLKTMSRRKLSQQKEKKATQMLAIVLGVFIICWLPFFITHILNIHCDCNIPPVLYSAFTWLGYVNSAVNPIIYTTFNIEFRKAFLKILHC

Histamine H1 receptor = Histamine H1 receptor (Homo sapiens, UniProt P35367)
Chain of Histamine H1 receptor (P35367 whole entry): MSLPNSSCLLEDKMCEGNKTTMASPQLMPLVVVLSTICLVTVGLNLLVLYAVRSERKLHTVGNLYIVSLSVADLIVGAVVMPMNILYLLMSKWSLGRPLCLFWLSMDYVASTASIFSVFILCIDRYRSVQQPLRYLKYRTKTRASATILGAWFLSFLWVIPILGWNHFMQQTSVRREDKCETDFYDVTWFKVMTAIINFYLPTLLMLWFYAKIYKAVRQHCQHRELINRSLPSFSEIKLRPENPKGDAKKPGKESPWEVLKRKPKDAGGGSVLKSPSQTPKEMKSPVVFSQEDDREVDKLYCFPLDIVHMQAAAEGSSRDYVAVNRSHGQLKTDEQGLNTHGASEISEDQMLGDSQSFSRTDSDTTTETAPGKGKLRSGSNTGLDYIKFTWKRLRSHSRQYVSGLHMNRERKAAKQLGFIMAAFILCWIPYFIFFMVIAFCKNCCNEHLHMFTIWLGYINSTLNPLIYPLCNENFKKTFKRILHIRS

[1] = molecular target: Beta-2 adrenergic receptor (Homo sapiens, UniProt P07550); experiment: Displacement of [3H]CGP12177 from human beta-2 adrenergic receptor […] in HEK293T cell membrane incubated for 2 hrs by scintillation counting analysis; assay type: cell membranes
Chain of Beta-2 adrenergic receptor (P07550 whole entry): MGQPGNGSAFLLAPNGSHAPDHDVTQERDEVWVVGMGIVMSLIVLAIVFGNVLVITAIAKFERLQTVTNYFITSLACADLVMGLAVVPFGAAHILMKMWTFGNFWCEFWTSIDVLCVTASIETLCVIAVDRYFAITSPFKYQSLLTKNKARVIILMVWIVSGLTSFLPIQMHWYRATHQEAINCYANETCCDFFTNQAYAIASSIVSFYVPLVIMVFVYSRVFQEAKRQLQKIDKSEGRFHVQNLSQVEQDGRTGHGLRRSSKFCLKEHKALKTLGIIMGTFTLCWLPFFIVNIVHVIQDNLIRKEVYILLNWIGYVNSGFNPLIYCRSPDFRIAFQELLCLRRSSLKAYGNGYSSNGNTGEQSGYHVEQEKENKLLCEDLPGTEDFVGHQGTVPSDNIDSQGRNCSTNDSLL
Method in brief: (§1)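 Membranes of transiently transfected HEK293T cells in 25 mM HEPES, 5 mM MgCl2, 1 mM EDTA, 0.01% BSA, pH 7.4. β1 at 2 μg/well, β2 at 4 μg/well, with 0.2 nM [3H]CGP12177. Nonspecific binding with 10 μM CGP12177. IC50 converted to Ki by Cheng–Prusoff.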

[2] = molecular target: Beta-1 adrenergic receptor (Homo sapiens, UniProt P08588); experiment: Displacement of [3H]CGP12177 from human beta-1 adrenergic receptor […] in HEK293T cell membrane incubated for 2 hrs by scintillation counting analysis; assay type: cell membranes; method in brief: as §1
Chain of Beta-1 adrenergic receptor (P08588 whole entry): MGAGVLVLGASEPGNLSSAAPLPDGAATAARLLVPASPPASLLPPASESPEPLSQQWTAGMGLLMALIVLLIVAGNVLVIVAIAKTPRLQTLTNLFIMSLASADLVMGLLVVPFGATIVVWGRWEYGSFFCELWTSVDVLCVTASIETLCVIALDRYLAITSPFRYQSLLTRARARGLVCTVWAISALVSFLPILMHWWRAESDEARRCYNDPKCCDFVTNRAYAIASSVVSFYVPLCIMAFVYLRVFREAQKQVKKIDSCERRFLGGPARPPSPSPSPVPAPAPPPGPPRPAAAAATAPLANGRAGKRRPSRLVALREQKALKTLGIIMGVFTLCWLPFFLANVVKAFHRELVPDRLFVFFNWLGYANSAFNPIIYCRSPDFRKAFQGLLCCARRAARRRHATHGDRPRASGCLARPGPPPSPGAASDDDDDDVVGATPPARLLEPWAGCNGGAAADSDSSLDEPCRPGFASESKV

[3] = molecular target: T1, Muscarinic acetylcholine receptor M2 (Homo sapiens, UniProt P08172); experiment: Displacement of [3H]N-methylscopolamine from human muscarinic acetylcholine M2 receptor stably expressed in CHO cells by radioligand competition binding based analysis; assay type: cell-based
T1 sequence (P08172 whole entry): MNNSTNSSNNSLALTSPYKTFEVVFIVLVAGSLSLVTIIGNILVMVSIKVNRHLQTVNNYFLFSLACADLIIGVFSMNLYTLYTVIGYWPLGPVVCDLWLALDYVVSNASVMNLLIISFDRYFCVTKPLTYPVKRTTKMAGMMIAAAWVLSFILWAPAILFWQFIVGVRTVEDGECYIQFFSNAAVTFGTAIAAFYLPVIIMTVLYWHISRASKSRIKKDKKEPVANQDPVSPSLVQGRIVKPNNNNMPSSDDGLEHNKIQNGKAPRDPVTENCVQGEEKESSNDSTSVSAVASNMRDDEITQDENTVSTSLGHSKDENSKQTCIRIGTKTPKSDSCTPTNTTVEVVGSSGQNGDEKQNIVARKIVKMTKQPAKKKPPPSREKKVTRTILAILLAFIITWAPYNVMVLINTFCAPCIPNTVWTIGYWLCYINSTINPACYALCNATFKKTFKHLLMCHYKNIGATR
Method in brief: (§2)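 Whole CHO cells stably expressing hM1–hM5, competed against [3H]N-methylscopolamine. Kd/applied concentrations in nM: M1 0.17/0.2, M2 0.10/0.2, M3 0.12/0.2, M4 0.052/0.1, M5 0.20/0.3.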

Mu-type opioid receptor = Mu-type opioid receptor (Homo sapiens, UniProt P35372); experiment: Displacement of [3H]diprenorphine from human mu-opioid receptor […] in HEK293T cell membrane incubated for 2 hrs by scintillation counting analysis; assay type: cell membranes
Chain of Mu-type opioid receptor (P35372 whole entry): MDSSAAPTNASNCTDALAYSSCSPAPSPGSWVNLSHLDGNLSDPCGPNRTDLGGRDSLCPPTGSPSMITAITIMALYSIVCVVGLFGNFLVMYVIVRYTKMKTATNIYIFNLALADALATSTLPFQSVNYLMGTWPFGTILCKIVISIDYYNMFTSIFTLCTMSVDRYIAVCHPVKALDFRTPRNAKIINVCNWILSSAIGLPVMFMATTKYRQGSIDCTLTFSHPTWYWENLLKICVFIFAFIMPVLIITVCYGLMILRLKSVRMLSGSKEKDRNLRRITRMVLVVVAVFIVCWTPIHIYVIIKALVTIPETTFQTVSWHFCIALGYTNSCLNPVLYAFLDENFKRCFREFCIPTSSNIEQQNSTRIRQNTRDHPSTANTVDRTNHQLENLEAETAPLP
Method in brief: (§3)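 Transiently transfected HEK293T membranes in 50 mM Tris, pH 7.4. α2A: 10 μg/well, 0.5 nM [3H]RX821002, nonspecific with 10 μM RX821002. μOR: 6 μg/well, 0.3 nM [3H]diprenorphine, nonspecific with 10 μM naloxone. Ki from IC50 by Cheng–Prusoff.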

[4] = molecular target: T2, Alpha-2A adrenergic receptor (Homo sapiens, UniProt P08913); experiment: Displacement of [3H]RX821002 from human alpha-2A adrenergic receptor […] in HEK293T cell membrane incubated for 2 hrs by scintillation counting analysis; assay type: cell membranes; method in brief: as §3
T2 sequence (P08913 whole entry): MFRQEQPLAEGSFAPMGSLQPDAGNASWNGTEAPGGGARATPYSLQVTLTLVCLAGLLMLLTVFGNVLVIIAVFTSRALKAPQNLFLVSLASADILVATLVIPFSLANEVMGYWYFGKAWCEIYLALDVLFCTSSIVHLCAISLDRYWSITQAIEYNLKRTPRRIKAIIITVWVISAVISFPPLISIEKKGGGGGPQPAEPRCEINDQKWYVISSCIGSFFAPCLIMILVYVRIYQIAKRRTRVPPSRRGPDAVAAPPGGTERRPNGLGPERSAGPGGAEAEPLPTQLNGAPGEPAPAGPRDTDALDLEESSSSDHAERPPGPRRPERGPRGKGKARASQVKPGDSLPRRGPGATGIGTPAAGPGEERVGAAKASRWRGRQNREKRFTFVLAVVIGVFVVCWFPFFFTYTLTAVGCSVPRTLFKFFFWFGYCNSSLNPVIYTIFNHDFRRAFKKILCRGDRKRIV

D(1A) dopamine receptor = D(1A) dopamine receptor (Homo sapiens, UniProt P21728); experiment: Displacement of [3H]SCH23390 from human D1 receptor stably expressed in HEK293T cells co-expressing luciferase and CEK incubated for 60 mins by scintillation counting analysis; assay type: cell-based
Chain of D(1A) dopamine receptor (P21728 whole entry): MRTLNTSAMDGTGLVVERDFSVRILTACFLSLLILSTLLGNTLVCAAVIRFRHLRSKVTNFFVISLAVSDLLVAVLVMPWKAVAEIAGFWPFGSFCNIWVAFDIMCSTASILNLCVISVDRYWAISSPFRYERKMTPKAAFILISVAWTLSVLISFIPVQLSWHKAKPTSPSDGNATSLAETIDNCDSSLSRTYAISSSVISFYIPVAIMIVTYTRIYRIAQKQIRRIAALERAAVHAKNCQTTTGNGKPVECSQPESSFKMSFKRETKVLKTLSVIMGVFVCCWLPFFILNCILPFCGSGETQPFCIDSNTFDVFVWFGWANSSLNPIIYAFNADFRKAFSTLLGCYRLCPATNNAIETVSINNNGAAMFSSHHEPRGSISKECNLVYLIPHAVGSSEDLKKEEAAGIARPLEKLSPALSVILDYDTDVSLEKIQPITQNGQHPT

[5] = molecular target: Muscarinic acetylcholine receptor M3 (Homo sapiens, UniProt P20309); experiment: Displacement of [3H]N-methylscopolamine from human muscarinic acetylcholine M3 receptor stably expressed in CHO cells by radioligand competition binding based analysis; assay type: cell-based; method in brief: as §2
Chain of Muscarinic acetylcholine receptor M3 (P20309 whole entry): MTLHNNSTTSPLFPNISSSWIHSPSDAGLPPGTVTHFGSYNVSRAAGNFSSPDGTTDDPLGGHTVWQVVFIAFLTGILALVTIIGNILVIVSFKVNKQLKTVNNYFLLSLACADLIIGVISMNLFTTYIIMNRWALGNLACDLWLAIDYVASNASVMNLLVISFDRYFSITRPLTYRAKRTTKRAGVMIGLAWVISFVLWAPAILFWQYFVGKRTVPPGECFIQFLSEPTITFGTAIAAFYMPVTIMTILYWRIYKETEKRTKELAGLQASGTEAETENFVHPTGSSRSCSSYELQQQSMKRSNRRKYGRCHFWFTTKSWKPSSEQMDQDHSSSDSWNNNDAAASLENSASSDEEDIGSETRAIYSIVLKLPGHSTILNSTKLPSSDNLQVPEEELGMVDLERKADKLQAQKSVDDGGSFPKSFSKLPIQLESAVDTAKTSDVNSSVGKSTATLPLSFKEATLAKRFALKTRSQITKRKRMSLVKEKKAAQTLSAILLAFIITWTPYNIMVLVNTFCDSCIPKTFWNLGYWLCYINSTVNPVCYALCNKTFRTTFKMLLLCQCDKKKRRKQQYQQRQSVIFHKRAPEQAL

[6] = molecular target: T3, Alpha-1A adrenergic receptor (Homo sapiens, UniProt P35348); experiment: Displacement of [3H]prazosin from human alpha-1A adrenergic receptor stably expressed in HEK293T cell membrane incubated for 2 hrs by scintillation counting analysis; assay type: cell membranes
T3 sequence (P35348 whole entry): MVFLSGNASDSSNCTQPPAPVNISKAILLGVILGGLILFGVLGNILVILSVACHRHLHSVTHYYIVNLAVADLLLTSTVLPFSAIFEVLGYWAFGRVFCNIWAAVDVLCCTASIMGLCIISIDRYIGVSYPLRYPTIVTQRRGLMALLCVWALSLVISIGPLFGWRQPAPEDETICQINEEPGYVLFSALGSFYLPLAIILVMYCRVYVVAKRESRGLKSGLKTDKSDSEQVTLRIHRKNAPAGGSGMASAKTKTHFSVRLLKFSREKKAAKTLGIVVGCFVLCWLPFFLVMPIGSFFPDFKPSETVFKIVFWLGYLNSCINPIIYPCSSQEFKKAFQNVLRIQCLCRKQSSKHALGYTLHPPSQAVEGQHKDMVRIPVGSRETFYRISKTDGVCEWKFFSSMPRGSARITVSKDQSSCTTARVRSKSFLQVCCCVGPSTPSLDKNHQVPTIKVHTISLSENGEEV

Chain of Histamine H2 receptor (P47747 whole entry, canonical isoform): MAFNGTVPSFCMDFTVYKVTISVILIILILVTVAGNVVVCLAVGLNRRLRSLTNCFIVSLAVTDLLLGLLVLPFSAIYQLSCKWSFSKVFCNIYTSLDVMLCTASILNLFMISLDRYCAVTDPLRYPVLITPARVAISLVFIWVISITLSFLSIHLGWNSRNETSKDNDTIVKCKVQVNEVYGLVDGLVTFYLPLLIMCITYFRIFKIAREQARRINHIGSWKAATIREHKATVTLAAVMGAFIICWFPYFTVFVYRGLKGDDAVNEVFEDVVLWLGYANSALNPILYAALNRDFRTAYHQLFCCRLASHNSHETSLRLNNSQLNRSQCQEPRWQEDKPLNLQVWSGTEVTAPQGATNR

Row | Structure (SMILES) | EC50 (Histamine H2 receptor) [nM] | EC50 (D(2) dopamine receptor) [µM] | Kd (Histamine H1 receptor) [nM] | Ki (Histamine H1 receptor) [µM] | Kd [1] [nM] | pKi [1] | Kd [2] [nM] | pKi [2] | Kd [3] [nM] | Kd (Mu-type opioid receptor) [nM] | pKi (Mu-type opioid receptor) | Kd [4] [nM] | pKi [4] | Kd (D(1A) dopamine receptor) [nM] | Ki (D(1A) dopamine receptor) [nM] | Kd [5] [nM] | pKi [5] | Kd [6] [nM] | pKi [6] | Ki [3] [µM]
1 | CCCCCNC(=O)/N=C(\N)NCCCc1nnc(N)s1.O=C(O)C(F)(F)F.O=C(O)C(F)(F)F | 4.37 | > 10 | 4.5 | 6.46 | 0.07 | 4.2 | 0.075 | < 4 | 0.1 | 0.09 | 5.47 | 0.6 | 5.31 | 0.23 | 2450 | 0.12 | < 5 | 0.25 | 5.45 | 
2 | C[C@@H](NC(=O)/N=C(\N)NCCCc1ncn[nH]1)c1ccccc1 | 16.2 | > 10 | 4.5 | 7.94 | 0.07 | 4.45 | 0.075 | 4.31 | 0.1 | 0.09 | 4.76 | 0.6 | 6.07 | 0.23 | 2190 | 0.12 | < 5 | 0.25 | 5.72 | > 10
3 | N/C(=N\C(=O)NCc1ccccc1)NCCCc1nnc(N)s1 | 2.19 | > 10 | 4.5 | 5.37 | 0.07 | 4.4 | 0.075 | < 4 | 0.1 | 0.09 | 5.4 | 0.6 | 5.9 | 0.23 | 1380 | 0.12 | < 5 | 0.25 | 6.07 | 
4 | CCCCCNC(=O)/N=C(\N)NCCCc1sc(N)nc1C |  |  |  |  | 0.07 | 4.93 | 0.075 | 4.66 | 0.1 | 0.09 | 5.99 | 0.6 | 6.05 | 0.23 | 257 | 0.12 | < 5 | 0.25 | 5.69 | > 10

Reference: ChEMBL document CHEMBL5149991 (J Med Chem, 2021)
